Reference: ChEMBL document CHEMBL4393678, “Novel Tetrahydroquinazolinamines as Selective Histamine 3 Receptor Antagonists for the Treatment of Obesity” (J Med Chem, 2019)
Activity calls are given as the source filed them. No cut-off for these calls is given here.

Columns and labels:
Mus musculus [1] = assay: Anti-obesity activity in high fat diet-induced obese C57BL/6J mouse model assessed as change in blood TG level at 10 to 20 mg/kg, po measured after 6 weeks; format: functional, organism-based
In short: (§1)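 At the end of treatment (six weeks HFD, four weeks db/db), mice euthanized with avertin 350 mg/kg. Blood taken by cardiac puncture into 3.8% sodium citrate. Plasma separated at 4000 rpm and stored at -80 °C. TG, TC, HDLc and LDLc measured on a bio-analyzer.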

Mus musculus [2] = assay: Anti-obesity activity in 16 hrs fasted db/db-induced obese C57BL/6J mouse model assessed as reduction in fasting blood glucose level at 20 mg/kg, po measured after 4 weeks; format: functional, organism-based
Histamine H2 receptor = Histamine H2 receptor (Homo sapiens, UniProt P25021); assay: Agonist activity at recombinant human Gs-coupled H2 receptor expressed in HEK293T cells assessed as inhibition of forskolin-stimulated cAMP accumulation at 10 uM preincubated for 10 to 15 followed by forskolin-stimulation by Glo-sensor assay relative to control; format: functional, cell-based; set-up: scale not given: the % may be the effect or the level left
In short: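 HEK293T cells were transiently co-transfected with GloSensor-22F cAMP plasmid and human H2R plasmid, then held 15–18 h at 37 °C in 5% CO2. Cells were loaded with sodium luciferin (1 mg/ml) for 90 min. Agonist mode used 10 µM compound, with luminescence read directly after 10–15 min. Screening was in triplicate, scored as ≥50% change versus control.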

Mus musculus [3] = assay: Anti-obesity activity in high fat diet-induced obese C57BL/6J mouse model assessed as reduction in body fat mass at 20 mg/kg, po measured after 6 weeks relative to control by NMR-based magnetic resonance imaging analysis; format: functional; set-up: scale not given: the % may be the effect or the level left
[4] = Cmax in C57BL/6J mouse serum at 20 mg/kg, po by LC-MS/MS analysis; format: ADME, organism-based; set-up: dose 20 mg/kg, route oral
In short: (§2)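 Male C57BL/6J mice (6-8 weeks, 20 ± 5 g) fasted overnight (12-16 h) got a single 20 mg/kg oral dose as 2.5 mg/mL suspension in 1% w/v gum acacia; n=5 per time point. Serum and brain (PBS homogenate 1:6 w/v) sampled up to 24 h. Parent and demethylated metabolite quantified by LC-MS/MS after liquid-liquid extraction (C18, MRM, phenacetin internal standard; linear 0.25-200 ng/mL). Two-compartment open model fit.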

Mus musculus [5] = assay: Anti-obesity activity in 16 hrs fasted db/db-induced obese C57BL/6J mouse model assessed as change in blood LDL level at 20 mg/kg, po measured after 6 weeks; format: functional, organism-based
Mus musculus [6] = assay: In vivo antagonist activity at H3R in 12 hrs fasted db/db-induced obese C57BL/6J mouse model assessed as increase in c-FOS expression in para-ventricular nucleus of hypothalamus at 20 mg/kg, ip measured after 90 mins by immunohistochemistry-based fluorescence assay; format: functional, organism-based
[7] = Protein binding in C57BL/6J mouse plasma by equilibrium dialysis method; format: ADME, cell-free; conditions: read-out: PPB (converted)
In short: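 Plasma protein binding and unbound fraction in mouse brain tissue homogenate measured by equilibrium dialysis.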

Mus musculus [8] = assay: Anorexic effect in 12 hrs fasted db/db-induced obese C57BL/6J mouse model assessed as reduction in cumulative food intake at 10 mg/kg, po pretreated for 30 mins followed by food addition measured after 4 hrs; format: functional, organism-based
In short: (§3)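 Mice starved 12 h (8:00 am to 8:00 pm) with water available, then housed singly. Compound given orally in 5% gum acacia in normal saline; vehicle group received the same. Cumulative food intake measured over 4 h of the night phase (9:00 pm to 1:00 am), starting 30 min after dosing. Antagonism arms: imitet 5 mg/kg i.p. 30 min before compound, or α-methyl-DL-histidine 20 mg/kg i.p. 2 h before.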

[9] = Tmax in C57BL/6J mouse brain at 20 mg/kg, po by LC-MS/MS analysis; format: ADME, organism-based; in short: as §2
[10] = Cmax in C57BL/6J mouse brain assessed as 4-(2-Amino-8-methyl-5,6,7,8-tetrahydroquinazolin-4-yl)phenol level at 20 mg/kg, po by LC-MS/MS analysis; format: ADME, organism-based; set-up: dose 20 mg/kg, route oral; conditions: in vivo; in short: as §2
[11] = molecular target: Histamine H1 receptor (Homo sapiens) (UniProt P35367); assay: Agonist activity at H1R (unknown origin) expressed in HEK293 cells harboring luc2P/NFAT-RE plasmid at 10 uM after 6 to 8 hrs by luciferase reporter gene assay; format: cell-based
In short: (§4)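 NFAT-RE luciferase assay in HEK293T cells transiently co-transfected with luc2P/NFAT-RE plasmid and receptor plasmid. Cells plated in DMEM and incubated overnight at 37 °C, 5% CO₂. Compounds and reference ligands applied for 6-8 h. Luciferase read after adding Bright-Glo substrate (1 mg/ml final).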

[12] = molecular target: D(2) dopamine receptor (Homo sapiens) (UniProt P14416); assay: Agonist activity at Gi-coupled D2 receptor (unknown origin) expressed in HEK293T cells assessed as inhibition of forskolin-stimulated cAMP accumulation preincubated for 10 to 15 followed by forskolin-stimulation by Glo-sensor assay; format: functional, cell-based
[13] = molecular target: D(1A) dopamine receptor (Homo sapiens) (UniProt P21728); assay: (§5) Antagonist activity at Gs-coupled D1 receptor (unknown origin) expressed in HEK293T cells assessed as reduction in histamine-induced inhibition of forskolin-stimulated cAMP accumulation preincubated for 10 to 15 followed by histamine addition for 10 mins and subsequent forskolin-stimulation by Glo-sensor assay; format: functional, cell-based
[14] = molecular target: D(2) dopamine receptor (Homo sapiens) (UniProt P14416); assay: as §5, with “Gi-coupled D2” for “Gs-coupled D1”; format: functional, cell-based
Mus musculus [15] = assay: Anti-obesity activity in high fat diet-induced obese C57BL/6J mouse model assessed as change in body weight at 20 mg/kg, po measured after 6 weeks (reference value: 3.86 +/- 0.99 g); format: functional
[16] = molecular target: Free fatty acid receptor 1 (Homo sapiens) (UniProt O14842); assay: Antagonist activity at GPR40 (unknown origin) expressed in HEK293 cells harboring luc2P/NFAT-RE plasmid at 10 uM after 6 to 8 hrs by luciferase reporter gene assay; format: cell-based; in short: as §4
[17] = molecular target: T1, D(4) dopamine receptor (Homo sapiens) (UniProt P21917); assay: Agonist activity at D4 receptor (unknown origin)
T1 sequence (whole entry): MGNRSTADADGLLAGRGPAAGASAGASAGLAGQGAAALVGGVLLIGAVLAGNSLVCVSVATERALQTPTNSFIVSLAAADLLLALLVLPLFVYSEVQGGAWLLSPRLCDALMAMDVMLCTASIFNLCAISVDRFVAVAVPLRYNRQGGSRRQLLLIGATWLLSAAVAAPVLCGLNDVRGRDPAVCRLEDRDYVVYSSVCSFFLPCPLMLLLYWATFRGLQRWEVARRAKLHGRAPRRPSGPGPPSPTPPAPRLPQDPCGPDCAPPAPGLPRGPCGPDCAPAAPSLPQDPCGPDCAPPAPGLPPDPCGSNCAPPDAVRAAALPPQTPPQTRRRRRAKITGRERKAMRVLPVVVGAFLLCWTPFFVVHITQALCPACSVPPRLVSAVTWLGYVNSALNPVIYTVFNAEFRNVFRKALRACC

Mus musculus [18] = assay: Anti-obesity activity in high fat diet-induced obese C57BL/6J mouse model assessed as change in blood total cholesterol level at 10 to 20 mg/kg, po measured after 6 weeks; format: functional, organism-based; in short: as §1
Mus musculus [19] = assay: Anorexic effect in 12 hrs fasted db/db-induced obese C57BL/6J mouse model assessed as reduction in cumulative food intake at 20 mg/kg, po pretreated for 30 mins followed by food addition measured after 4 hrs in presence of histidine decarboxylase inhibitor alpha-MDLH; format: functional, organism-based; in short: as §3

Chain of D(2) dopamine receptor (Homo sapiens) (P14416 whole entry): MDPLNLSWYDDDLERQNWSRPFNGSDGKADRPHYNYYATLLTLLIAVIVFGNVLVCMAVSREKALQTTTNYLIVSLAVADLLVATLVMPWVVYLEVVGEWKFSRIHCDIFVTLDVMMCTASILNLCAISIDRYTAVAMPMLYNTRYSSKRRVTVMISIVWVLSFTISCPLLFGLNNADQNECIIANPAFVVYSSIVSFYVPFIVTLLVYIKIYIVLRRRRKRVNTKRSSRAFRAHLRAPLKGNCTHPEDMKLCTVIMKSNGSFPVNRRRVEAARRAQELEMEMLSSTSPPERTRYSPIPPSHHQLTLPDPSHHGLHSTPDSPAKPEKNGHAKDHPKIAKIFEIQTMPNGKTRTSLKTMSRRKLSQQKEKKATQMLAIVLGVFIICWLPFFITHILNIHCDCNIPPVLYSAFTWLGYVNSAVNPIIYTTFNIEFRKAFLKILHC
Chain of D(1A) dopamine receptor (Homo sapiens) (P21728 whole entry): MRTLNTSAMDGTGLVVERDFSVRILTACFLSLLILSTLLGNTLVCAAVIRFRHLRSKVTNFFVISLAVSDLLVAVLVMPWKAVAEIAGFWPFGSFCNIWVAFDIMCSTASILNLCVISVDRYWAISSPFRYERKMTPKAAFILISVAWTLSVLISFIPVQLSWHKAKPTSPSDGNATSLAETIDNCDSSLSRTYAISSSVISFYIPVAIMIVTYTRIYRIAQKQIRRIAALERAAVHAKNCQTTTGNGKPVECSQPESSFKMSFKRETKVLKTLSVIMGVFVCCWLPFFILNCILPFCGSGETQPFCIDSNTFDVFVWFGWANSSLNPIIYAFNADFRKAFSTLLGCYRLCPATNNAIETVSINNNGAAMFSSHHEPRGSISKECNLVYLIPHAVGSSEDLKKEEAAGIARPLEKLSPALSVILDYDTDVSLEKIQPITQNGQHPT
Chain of Histamine H2 receptor (P25021 whole entry): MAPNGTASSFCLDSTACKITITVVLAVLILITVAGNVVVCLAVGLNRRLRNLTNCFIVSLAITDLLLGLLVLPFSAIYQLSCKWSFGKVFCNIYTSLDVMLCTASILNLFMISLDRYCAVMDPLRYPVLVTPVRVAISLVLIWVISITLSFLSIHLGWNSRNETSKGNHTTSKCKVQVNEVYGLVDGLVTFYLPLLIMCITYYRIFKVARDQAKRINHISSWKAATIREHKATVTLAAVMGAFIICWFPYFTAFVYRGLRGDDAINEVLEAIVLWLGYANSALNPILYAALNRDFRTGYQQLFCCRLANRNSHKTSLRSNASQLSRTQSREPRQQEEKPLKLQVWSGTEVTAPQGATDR
Chain of Free fatty acid receptor 1 (Homo sapiens) (O14842 whole entry): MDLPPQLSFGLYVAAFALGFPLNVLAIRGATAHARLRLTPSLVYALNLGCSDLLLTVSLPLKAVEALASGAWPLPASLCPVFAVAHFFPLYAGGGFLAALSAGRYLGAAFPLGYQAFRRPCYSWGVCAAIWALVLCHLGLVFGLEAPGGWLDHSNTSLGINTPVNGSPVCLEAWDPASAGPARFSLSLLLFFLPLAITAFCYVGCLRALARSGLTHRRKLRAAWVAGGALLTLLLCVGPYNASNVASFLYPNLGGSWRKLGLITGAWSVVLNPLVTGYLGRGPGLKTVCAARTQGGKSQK
Chain of Histamine H1 receptor (Homo sapiens) (P35367 whole entry): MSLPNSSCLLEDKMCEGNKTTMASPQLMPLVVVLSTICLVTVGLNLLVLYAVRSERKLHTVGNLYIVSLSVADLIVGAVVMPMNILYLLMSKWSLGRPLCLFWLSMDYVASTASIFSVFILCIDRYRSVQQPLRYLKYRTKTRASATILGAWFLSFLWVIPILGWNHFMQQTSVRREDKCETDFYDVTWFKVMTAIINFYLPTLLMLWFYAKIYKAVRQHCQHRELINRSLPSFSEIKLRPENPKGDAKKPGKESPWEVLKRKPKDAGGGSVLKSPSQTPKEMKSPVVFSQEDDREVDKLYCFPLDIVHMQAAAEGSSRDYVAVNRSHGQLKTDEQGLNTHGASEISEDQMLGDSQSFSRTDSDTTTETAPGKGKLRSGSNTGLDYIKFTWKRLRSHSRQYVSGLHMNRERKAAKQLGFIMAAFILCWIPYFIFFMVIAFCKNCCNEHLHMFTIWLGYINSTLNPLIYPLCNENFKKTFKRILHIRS

COc1ccc(-c2nc(N)nc3c2CCCC3C)cc1 (racemic)
Activity (Mus musculus [1]): inactive | Activity (Mus musculus [2]): Active | Activity (Histamine H2 receptor): < 50% | Activity (Mus musculus [3]): 27.1% | Cmax [4]: 3.36 µg/mL | Activity (Mus musculus [5]): inactive | Activity (Mus musculus [6]): Active | fraction unbound [7]: 0.0424 | Activity (Mus musculus [8]): inactive | Tmax [9]: 30 min | Cmax [10]: 101 ng/g | Activity [11]: inactive | inhibition [12]: inactive | inhibition [13]: inactive | inhibition [14]: inactive | Activity (Mus musculus [15]): 0.8 g | inhibition [16]: inactive | Activity [17]: inactive | Activity (Mus musculus [18]): inactive | Activity (Mus musculus [19]): inactive
